Results from ChEMBL document CHEMBL3286116, “Synthesis, biological evaluation and structure-activity correlation study of a series of imidazol-based compounds as Candida albicans inhibitors” (Eur J Med Chem, 2014).
Converted amounts (≈) assume the structure as drawn.

Tests used:
Format in all cases: functional
Candida albicans [1] = experiment: Antifungal activity against Candida albicans ATCC 10261 after 48 hrs by CLSI broth microdilution method; conditions: ATCC 10261, 48 h
In short: (§1)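 Yeast CLSI broth microdilution (M27-A3). Compounds dissolved in DMSO at 100× the top test concentration, then diluted as serial two-fold dilutions in RPMI 1640 to final 0.125–64. Inoculum was 1.0–1.5 × 10^3 cells mL−1, incubated at 35 °C and read for growth at 48 h. MIC is the lowest concentration giving ≥50% growth inhibition versus growth control. Reported as the median of five replicates and as the geometric mean.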

Cryptococcus neoformans [2] = experiment: Antifungal activity against Cryptococcus neoformans PMC 2115 after 72 hrs by CLSI broth microdilution method; conditions: PMC 2115, 72 h
In short: (§2)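 Cryptococcus neoformans tested by CLSI broth microdilution in RPMI 1640, with serial two-fold dilutions from DMSO stocks at 100× the top concentration, final 0.125–64. Inoculum was 1.0–1.5 × 10^3 cells mL−1 at 35 °C, with growth read at 72 h. MIC is the lowest concentration with ≥50% growth inhibition versus control. Median of five replicates, plus geometric mean.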

Nannizzia gypsea [3] = experiment: Antifungal activity against Microsporum gypseum DSM 3824 after 72 hrs by CLSI broth microdilution method; conditions: DSM 3824, 72 h
In short: (§3)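 Dermatophytes tested by CLSI broth microdilution for filamentous fungi (M38-A2). Serial two-fold dilutions of DMSO-dissolved compound in RPMI 1640, final 0.125–64. Inoculum was 0.4–5 × 10^4 CFU mL−1, incubated at 35 °C and read at 72 h. MIC80 is the lowest concentration giving ≥80% growth inhibition versus growth control. Median of five replicates, plus geometric mean.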

[4] = tested on: Trichophyton mentagrophytes; experiment: Antifungal activity against Trichophyton mentagrophytes PMC 6515 after 72 hrs by CLSI broth microdilution method; conditions: PMC 6515, 72 h; in short: as §3
Candida albicans [5] = experiment: Antifungal activity against Candida albicans ATCC 24433 after 48 hrs by CLSI broth microdilution method; conditions: ATCC 24433, 48 h; in short: as §1
Nannizzia gypsea [6] = experiment: Antifungal activity against Microsporum gypseum PMC 7331 after 72 hrs by CLSI broth microdilution method; conditions: PMC 7331, 72 h; in short: as §3
Cryptococcus neoformans [7] = experiment: Antifungal activity against Cryptococcus neoformans PMC 2102 after 72 hrs by CLSI broth microdilution method; conditions: PMC 2102, 72 h; in short: as §2
Cryptococcus neoformans [8] = experiment: Antifungal activity against Cryptococcus neoformans PMC 2107 after 72 hrs by CLSI broth microdilution method; conditions: PMC 2107, 72 h; in short: as §2
[9] = tested on: Trichophyton mentagrophytes; experiment: Antifungal activity against Trichophyton mentagrophytes PMC 6509 after 72 hrs by CLSI broth microdilution method; conditions: PMC 6509, 72 h; in short: as §3
Cryptococcus neoformans [10] = experiment: Antifungal activity against Cryptococcus neoformans PMC 2111 after 72 hrs by CLSI broth microdilution method; conditions: PMC 2111, 72 h; in short: as §2
Cryptococcus neoformans [11] = experiment: Antifungal activity against Cryptococcus neoformans PMC 2103 after 72 hrs by CLSI broth microdilution method; conditions: PMC 2103, 72 h; in short: as §2
Nannizzia gypsea [12] = experiment: Antifungal activity against Microsporum gypseum PMC 7303 after 72 hrs by CLSI broth microdilution method; conditions: PMC 7303, 72 h; in short: as §3
Candida albicans [13] = experiment: Antifungal activity against Candida albicans ATCC 90028 after 48 hrs by CLSI broth microdilution method; conditions: ATCC 90028, 48 h; in short: as §1
Candida tropicalis [14] = experiment: Antifungal activity against Candida tropicalis PMC 0910 after 48 hrs by CLSI broth microdilution method; conditions: PMC 0910, 48 h; in short: as §1
[15] = tested on: Trichophyton mentagrophytes; experiment: Antifungal activity against Trichophyton mentagrophytes PMC 6503 after 72 hrs by CLSI broth microdilution method; conditions: PMC 6503, 72 h; in short: as §3
Candida albicans [16] = experiment: Antifungal activity against Candida albicans ATCC 20891 after 48 hrs by CLSI broth microdilution method; conditions: ATCC 20891, 48 h; in short: as §1
Candida albicans [17] = experiment: Antifungal activity against Candida albicans ATCC 10231 after 48 hrs by CLSI broth microdilution method; conditions: ATCC 10231, 48 h; in short: as §1
Candida albicans [18] = experiment: Antifungal activity against Candida albicans ATCC 76615 after 48 hrs by CLSI broth microdilution method; conditions: ATCC 76615, 48 h; in short: as §1
[19] = tested on: Trichophyton mentagrophytes; experiment: Antifungal activity against Trichophyton mentagrophytes DSM 4870 after 72 hrs by CLSI broth microdilution method; conditions: DSM 4870, 72 h; in short: as §3
Candida parapsilosis [20] = experiment: Antifungal activity against Candida parapsilosis ATCC 22019 after 48 hrs by CLSI broth microdilution method; conditions: Lodderomyces parapsilosis, ATCC 22019, 48 h; in short: as §1
Candida parapsilosis [21] = experiment: Antifungal activity against Candida parapsilosis DSM 11224 after 48 hrs by CLSI broth microdilution method; conditions: Lodderomyces parapsilosis, DSM 11224, 48 h; in short: as §1
Candida albicans [22] = experiment: Antifungal activity against Candida albicans PMC 1011 after 48 hrs by CLSI broth microdilution method; conditions: PMC 1011, 48 h; in short: as §1
Nakaseomyces glabratus [23] = experiment: Antifungal activity against Candida glabrata PMC 0807 after 48 hrs by CLSI broth microdilution method; conditions: PMC 0807, 48 h; in short: as §1
Candida tropicalis [24] = experiment: Antifungal activity against Candida tropicalis DSM 11953 after 48 hrs by CLSI broth microdilution method; conditions: DSM 11953, 48 h; in short: as §1
Candida albicans [25] = experiment: Antifungal activity against Candida albicans ATCC 3153 after 48 hrs by CLSI broth microdilution method; conditions: ATCC 3153, 48 h; in short: as §1
Cryptococcus neoformans [26] = experiment: Antifungal activity against Cryptococcus neoformans PMC 2123 after 72 hrs by CLSI broth microdilution method; conditions: PMC 2123, 72 h; in short: as §2
Cryptococcus neoformans [27] = experiment: Antifungal activity against Cryptococcus neoformans PMC 2136 after 72 hrs by CLSI broth microdilution method; conditions: PMC 2136, 72 h; in short: as §2
Pichia kudriavzevii [28] = experiment: Antifungal activity against Candida krusei DSM 6128 after 48 hrs by CLSI broth microdilution method; conditions: DSM 6128, 48 h; in short: as §1
[29] = tested on: Trichophyton mentagrophytes; experiment: Antifungal activity against Trichophyton mentagrophytes PMC 6531 after 72 hrs by CLSI broth microdilution method; conditions: PMC 6531, 72 h; in short: as §3
Nakaseomyces glabratus [30] = experiment: Antifungal activity against Candida glabrata PMC 0805 after 48 hrs by CLSI broth microdilution method; conditions: PMC 0805, 48 h; in short: as §1
Pichia kudriavzevii [31] = experiment: Antifungal activity against Candida krusei PMC 0613 after 48 hrs by CLSI broth microdilution method; conditions: PMC 0613, 48 h; in short: as §1
[32] = tested on: Trichophyton mentagrophytes; experiment: Antifungal activity against Trichophyton mentagrophytes PMC 6552 after 72 hrs by CLSI broth microdilution method; conditions: PMC 6552, 72 h; in short: as §3
Cryptococcus neoformans [33] = experiment: Antifungal activity against Cryptococcus neoformans DSM 11959 after 72 hrs by CLSI broth microdilution method; conditions: DSM 11959, 72 h; in short: as §2

## O=C(Nc1ccc(N2CCN(c3ccc(Cl)cc3)CC2)cc1)O[C@H](Cn1ccnc1)c1ccc(F)cc1
Candida albicans [1]
  MIC50: 64 µg/mL (≈ 123 µM)
Cryptococcus neoformans [2]
  MIC50: 2 µg/mL (≈ 3.85 µM)
Nannizzia gypsea [3]
  MIC80: 128 µg/mL (≈ 246 µM)
[4]
  MIC80: 128 µg/mL (≈ 246 µM)
Candida albicans [5]
  MIC50: 64 µg/mL (≈ 123 µM)
Nannizzia gypsea [6]
  MIC80: 128 µg/mL (≈ 246 µM)
Cryptococcus neoformans [7]
  MIC50: 2 µg/mL (≈ 3.85 µM)
Cryptococcus neoformans [8]
  MIC50: 1 µg/mL (≈ 1.92 µM)
[9]
  MIC80: 128 µg/mL (≈ 246 µM)
Cryptococcus neoformans [10]
  MIC50: 1 µg/mL (≈ 1.92 µM)
Cryptococcus neoformans [11]
  MIC50: 1 µg/mL (≈ 1.92 µM)
Nannizzia gypsea [12]
  MIC80: 64 µg/mL (≈ 123 µM)
Candida albicans [13]
  MIC50: 32 µg/mL (≈ 61.5 µM)
Candida tropicalis [14]
  MIC50: 32 µg/mL (≈ 61.5 µM)
[15]
  MIC80: 128 µg/mL (≈ 246 µM)
Candida albicans [16]
  MIC50: 32 µg/mL (≈ 61.5 µM)
Candida albicans [17]
  MIC50: 32 µg/mL (≈ 61.5 µM)
Candida albicans [18]
  MIC50: 32 µg/mL (≈ 61.5 µM)
[19]
  MIC80: 128 µg/mL (≈ 246 µM)
Candida parapsilosis [20]
  MIC50: 4 µg/mL (≈ 7.69 µM)
Candida parapsilosis [21]
  MIC50: 2 µg/mL (≈ 3.85 µM)
Candida albicans [22]
  MIC50: 32 µg/mL (≈ 61.5 µM)
Nakaseomyces glabratus [23]
  MIC50: 4 µg/mL (≈ 7.69 µM)
Candida tropicalis [24]
  MIC50: 16 µg/mL (≈ 30.8 µM)
Candida albicans [25]
  MIC50: 64 µg/mL (≈ 123 µM)
Cryptococcus neoformans [26]
  MIC50: 2 µg/mL (≈ 3.85 µM)
Cryptococcus neoformans [27]
  MIC50: 2 µg/mL (≈ 3.85 µM)
Pichia kudriavzevii [28]
  MIC50: 2 µg/mL (≈ 3.85 µM)
[29]
  MIC80: 128 µg/mL (≈ 246 µM)
Nakaseomyces glabratus [30]
  MIC50: 2 µg/mL (≈ 3.85 µM)
Pichia kudriavzevii [31]
  MIC50: 1 µg/mL (≈ 1.92 µM)
[32]
  MIC80: 128 µg/mL (≈ 246 µM)
Cryptococcus neoformans [33]
  MIC50: 1 µg/mL (≈ 1.92 µM)

## O=C(OC(Cn1ccnc1)c1ccc(Cl)cc1)N1CCN(C(=O)c2ccco2)CC1 (stereo unspecified)
Candida albicans [1]
  MIC50: 32 µg/mL (≈ 74.6 µM)
Cryptococcus neoformans [2]
  MIC50: 128 µg/mL (≈ 298 µM)
Nannizzia gypsea [3]
  MIC80: 128 µg/mL (≈ 298 µM)
[4]
  MIC80: 128 µg/mL (≈ 298 µM)
Candida albicans [5]
  MIC50: 128 µg/mL (≈ 298 µM)
Nannizzia gypsea [6]
  MIC80: 128 µg/mL (≈ 298 µM)
Cryptococcus neoformans [7]
  MIC50: 128 µg/mL (≈ 298 µM)
Cryptococcus neoformans [8]
  MIC50: 32 µg/mL (≈ 74.6 µM)
[9]
  MIC80: 128 µg/mL (≈ 298 µM)
Cryptococcus neoformans [10]
  MIC50: 128 µg/mL (≈ 298 µM)
Cryptococcus neoformans [11]
  MIC50: 128 µg/mL (≈ 298 µM)
Nannizzia gypsea [12]
  MIC80: 128 µg/mL (≈ 298 µM)
Candida albicans [13]
  MIC50: 32 µg/mL (≈ 74.6 µM)
Candida tropicalis [14]
  MIC50: 128 µg/mL (≈ 298 µM)
[15]
  MIC80: 128 µg/mL (≈ 298 µM)
Candida albicans [16]
  MIC50: 64 µg/mL (≈ 149 µM)
Candida albicans [17]
  MIC50: 64 µg/mL (≈ 149 µM)
Candida albicans [18]
  MIC50: 64 µg/mL (≈ 149 µM)
[19]
  MIC80: 128 µg/mL (≈ 298 µM)
Candida parapsilosis [20]
  MIC50: 128 µg/mL (≈ 298 µM)
Candida parapsilosis [21]
  MIC50: 128 µg/mL (≈ 298 µM)
Candida albicans [22]
  MIC50: 128 µg/mL (≈ 298 µM)
Nakaseomyces glabratus [23]
  MIC50: 128 µg/mL (≈ 298 µM)
Candida tropicalis [24]
  MIC50: 128 µg/mL (≈ 298 µM)
Candida albicans [25]
  MIC50: 32 µg/mL (≈ 74.6 µM)
Cryptococcus neoformans [26]
  MIC50: 32 µg/mL (≈ 74.6 µM)
Cryptococcus neoformans [27]
  MIC50: 128 µg/mL (≈ 298 µM)
Pichia kudriavzevii [28]
  MIC50: 128 µg/mL (≈ 298 µM)
[29]
  MIC80: 128 µg/mL (≈ 298 µM)
Nakaseomyces glabratus [30]
  MIC50: 128 µg/mL (≈ 298 µM)
Pichia kudriavzevii [31]
  MIC50: 128 µg/mL (≈ 298 µM)
[32]
  MIC80: 128 µg/mL (≈ 298 µM)
Cryptococcus neoformans [33]
  MIC50: 128 µg/mL (≈ 298 µM)
